31 compounds from ChEMBL document CHEMBL1154630, “Discovery of colon tumor cell growth inhibitory agents through a combinatorial approach” (Eur J Med Chem, 2010) can be followed below.

Molecules are shown by their SMILES.

Assay [1] concerns the target T1, cGMP-inhibited 3',5'-cyclic phosphodiesterase 3A (Homo sapiens, UniProt Q14432). Description: Inhibition of human recombinant PDE3A at 50 uM by fluorescence polarization assay using cAMP as substrate. A general note: Polarisation of emitted light reports the rotation of a fluorescent probe.
Assay [2] has as its target T1, cGMP-inhibited 3',5'-cyclic phosphodiesterase 3A. Put plainly: Inhibition of human recombinant PDE3A at 50 uM by fluorescence polarization assay using cGMP as substrate.
The subject of assay [3] is HT-29. Description: Cytotoxicity against human HT-29 cells at 50 uM after 72 hrs by celltiter glo assay. The format is functional. Conditions: HT-29, 72 h, read-out: GI. The essentials: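 HT-29 cells in RPMI 1640 plus 5% FBS, cultures >95% viable by Trypan blue. Seeded at 5000 cells/well and incubated 18–24 h, then exposed to a single 50 μM screening dose in triplicate. Live cells measured by CellTiter-Glo luminescent ATP assay at 72 h; percent growth inhibition reported.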
For orientation: ATP-based viability assays read luminescence as a measure of living cells.

Assay [4] concerns HT-29. Description: Cytotoxicity against human HT-29 cells after 72 hrs by celltiter glo assay. The format is functional, cell-based. As to conditions: HT-29, 72 h. The essentials: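 HT-29 cells grown in RPMI 1640 with 5% FBS, used only at >95% viability (Trypan blue). 5000 cells/well, left 18–24 h before treatment. Viability read by CellTiter-Glo luminescence (ATP content) 72 h after treatment. IC50 from 8 concentrations, at least four replicates each, fitted to a four-parameter logistic equation.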

Assay [5] has as its target T1, cGMP-inhibited 3',5'-cyclic phosphodiesterase 3A. Put plainly: Inhibition of human recombinant PDE3A by fluorescence polarization assay using cAMP as substrate.
For assay [6] the target is unchanged. Description: Inhibition of human recombinant PDE3A by fluorescence polarization assay using cGMP as substrate.
The target of assay [7] is Baculoviral IAP repeat-containing protein 5 (Homo sapiens, UniProt O15392). Description: Inhibition of survivin.
Baculoviral IAP repeat-containing protein 5, sequence (O15392 whole entry): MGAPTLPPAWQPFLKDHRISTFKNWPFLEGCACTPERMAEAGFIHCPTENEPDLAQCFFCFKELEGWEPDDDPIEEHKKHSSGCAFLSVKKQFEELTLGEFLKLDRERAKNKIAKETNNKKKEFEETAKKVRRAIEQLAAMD

T1 sequence (Q14432 whole entry): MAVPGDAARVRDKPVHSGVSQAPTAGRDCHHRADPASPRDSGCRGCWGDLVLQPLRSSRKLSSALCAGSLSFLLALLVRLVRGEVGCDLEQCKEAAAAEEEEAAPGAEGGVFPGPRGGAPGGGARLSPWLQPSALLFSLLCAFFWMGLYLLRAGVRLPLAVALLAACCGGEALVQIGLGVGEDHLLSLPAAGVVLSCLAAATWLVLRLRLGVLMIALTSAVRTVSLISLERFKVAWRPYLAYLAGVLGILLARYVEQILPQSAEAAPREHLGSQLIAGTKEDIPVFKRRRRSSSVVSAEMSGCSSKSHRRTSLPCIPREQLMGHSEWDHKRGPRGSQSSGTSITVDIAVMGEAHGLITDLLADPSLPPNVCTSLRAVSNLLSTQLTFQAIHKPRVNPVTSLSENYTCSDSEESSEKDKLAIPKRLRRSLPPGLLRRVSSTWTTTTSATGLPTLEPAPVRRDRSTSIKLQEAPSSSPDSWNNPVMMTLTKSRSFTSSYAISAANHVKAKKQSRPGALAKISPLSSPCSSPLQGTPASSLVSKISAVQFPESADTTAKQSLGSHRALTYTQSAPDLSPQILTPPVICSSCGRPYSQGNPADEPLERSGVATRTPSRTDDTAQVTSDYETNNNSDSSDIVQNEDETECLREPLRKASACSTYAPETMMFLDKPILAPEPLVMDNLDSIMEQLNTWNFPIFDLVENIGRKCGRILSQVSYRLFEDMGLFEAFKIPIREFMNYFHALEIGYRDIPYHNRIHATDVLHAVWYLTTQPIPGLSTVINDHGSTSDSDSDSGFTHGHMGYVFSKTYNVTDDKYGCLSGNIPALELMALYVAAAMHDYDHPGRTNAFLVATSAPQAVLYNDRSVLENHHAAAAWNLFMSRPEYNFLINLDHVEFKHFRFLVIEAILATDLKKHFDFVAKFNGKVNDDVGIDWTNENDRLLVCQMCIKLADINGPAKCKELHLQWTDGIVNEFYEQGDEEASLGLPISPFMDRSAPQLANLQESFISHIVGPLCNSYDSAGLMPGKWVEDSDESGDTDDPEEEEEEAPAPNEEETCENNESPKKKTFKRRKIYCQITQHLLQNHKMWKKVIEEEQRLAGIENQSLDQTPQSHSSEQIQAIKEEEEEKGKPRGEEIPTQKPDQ

For the compound `N#Cc1c(-c2ccccc2O)cc(-c2ccccc2Br)[nH]c1=N`, the values for the inhibition in assay [1] and in assay [2] were 20% and 40%, respectively. Moreover, in the assay on HT-29 [3], the inhibition of growth at 50 µM was determined as 28%.

`COc1ccc(-c2cc(-c3ccsc3)[nH]c(=N)c2C#N)cc1` gave an IC50 in the assay with HT-29 [4] of 2.7 µM. Besides, the inhibition stood at 10% in assay [1] and 30% in assay [2]. Moreover, the inhibition of growth at 50 µM in the assay on HT-29 [3] worked out at 75%.

Take `CCOc1ccc(-c2cc(-c3ccsc3)[nH]c(=N)c2C#N)cc1`: the inhibition is 55% in assay [1] and 80% in assay [2]. The concentration for half-maximal inhibition (IC50) in assay [5] amounted to 13.3 µM; in assay [6] it was 13.5 µM. Besides, in the assay with HT-29 [3], the inhibition of growth at 50 µM is -10%.

Take `N#Cc1c(-c2ccsc2)cc(-c2ccccc2)[nH]c1=O`: the figures for the inhibition in assay [1] and in assay [2] were 7% and 9%, respectively. Besides, in the assay with HT-29 [3], the inhibition of growth at 50 µM was -10%.

Consider `COc1ccc(OC)c(-c2cc(-c3ccc(Br)cc3)[nH]c(=O)c2C#N)c1`, for which the values for the inhibition in assay [1] and in assay [2] were 8% and 17%, respectively. Further, the inhibition of growth at 50 µM with HT-29 [3] turned out to be 33%.

In the assay on HT-29 [4], `N#Cc1c(-c2cccc(Cl)c2)cc(-c2ccccc2)[nH]c1=O` gave an IC50 of 2.1 µM. For the same compound, the inhibition in assay [1] came out at 10%; in assay [2], 24%. The inhibition of growth at 50 µM in the assay with HT-29 [3] stood at 80%.

Consider `COc1ccc(-c2cc(-c3ccc(Br)cc3)[nH]c(=N)c2C#N)c(OC)c1`, for which the results for the inhibition in assay [1] and in assay [2] were 25% and 70%, respectively. Moreover, in the assay with HT-29 [3], the inhibition of growth at 50 µM was 2%.

As for `N#Cc1c(-c2cccc(Cl)c2)cc(-c2ccc(Br)cc2)[nH]c1=N`, the results for the inhibition in assay [1] and in assay [2] were 10% and 13%, respectively. Besides, the inhibition of growth at 50 µM in the assay on HT-29 [3] is 7%.

`CCOc1ccccc1-c1cc(-c2ccsc2)[nH]c(=N)c1C#N` came in with an IC50 with HT-29 [4] of 6 µM. The inhibition in assay [1] was 37%; in assay [2], -10%. In the assay with HT-29 [3], the inhibition of growth at 50 µM is 92%.

For the compound `N#Cc1c(-c2ccccc2Cl)cc(-c2ccc(Br)cc2)[nH]c1=O`, the inhibition in assay [1] worked out at 18%; in assay [2], 36%. Also, in the assay on HT-29 [3], the inhibition of growth at 50 µM amounted to 5%.

Take `N#Cc1c(-c2ccccc2Cl)cc(-c2ccc(Br)cc2)[nH]c1=N`: the inhibition in assay [1] turned out to be 36%; in assay [2] it was 47%. Besides, in the assay with HT-29 [3], the inhibition of growth at 50 µM is -16%.

As to `N#Cc1c(-c2ccc(Cl)cc2)cc(-c2ccsc2)[nH]c1=N`, the inhibition in assay [1] was 28%; in assay [2], 45%. Further, the inhibition of growth at 50 µM in the assay with HT-29 [3] is 65%.

`N#Cc1c(-c2cccc(Cl)c2)cc(-c2ccc(Br)cc2)[nH]c1=O`: the inhibition in assay [1] stood at 8%; in assay [2], 21%. Further, in the assay with HT-29 [3], the inhibition of growth at 50 µM is 7%.

Consider `N#Cc1c(-c2ccsc2)cc(-c2ccccc2)[nH]c1=N`, for which the inhibition worked out at 4% in assay [1] and 0% in assay [2]. For the same compound, the inhibition of growth at 50 µM in the assay on HT-29 [3] was determined as 25%.

For `N#Cc1c(-c2ccccc2O)cc(-c2ccccc2Br)[nH]c1=O`, the inhibition was 34% in assay [1] and 50% in assay [2]. In addition, in the assay with HT-29 [3], the inhibition of growth at 50 µM turned out to be 22%.

For `N#Cc1c(-c2ccccc2O)cc(-c2cccc(Br)c2)[nH]c1=O`, the inhibition in assay [1] worked out at 20%; in assay [2], 45%. In the assay with HT-29 [3], the inhibition of growth at 50 µM is -5%.

For the compound `N#Cc1c(-c2ccc(Cl)cc2)cc(-c2ccsc2)[nH]c1=O`, the inhibition in assay [1] turned out to be 5%; in assay [2], 14%.

For the compound `N#Cc1c(-c2ccccc2O)cc(-c2ccsc2)[nH]c1=O`, half-maximal inhibition with HT-29 [4] (IC50) required 46 µM. Moreover, the inhibition in assay [1] stood at 21%; in assay [2], 37%. Further, the inhibition of growth at 50 µM in the assay on HT-29 [3] stood at 79%.

For the compound `COc1ccccc1-c1cc(-c2ccsc2)[nH]c(=N)c1C#N`, the 50% inhibitory concentration (IC50) in the assay with HT-29 [4] was 35 µM. In addition, in assay [1], the inhibition came out at 47%. Moreover, the inhibition of growth at 50 µM in the assay on HT-29 [3] is 78%.

Regarding `COc1ccc(OC)c(-c2cc(-c3ccc(Br)cc3)[nH]c(=N)c2C#N)c1`, the half-maximal inhibitory concentration (IC50) in the assay with HT-29 [4] was 4 µM. The inhibition in assay [1] and in assay [2] was 20% throughout. In addition, the inhibition of growth at 50 µM in the assay on HT-29 [3] was 95%.

Consider `CCOc1ccc(-c2cc(-c3ccsc3)[nH]c(=O)c2C#N)cc1`, for which the results for the inhibition in assay [1] and in assay [2] were 7% and 0%, respectively. Also, the inhibition of growth at 50 µM in the assay with HT-29 [3] is -1%.

In turn, `N#Cc1c(-c2ccccc2)cc(-c2cc(Br)ccc2O)[nH]c1=O` displayed an equilibrium dissociation constant (Kd) in assay [7] of 5.7 µM.

On to `N#Cc1c(-c2ccccc2O)cc(-c2ccsc2)[nH]c1=N`, for which the values for the inhibition in assay [1] and in assay [2] were 21% and 26%, respectively. Besides, in the assay with HT-29 [3], the inhibition of growth at 50 µM worked out at 44%.

Consider `COc1ccc(-c2cc(-c3ccsc3)[nH]c(=O)c2C#N)cc1`, for which the inhibition is 8% in assay [1] and 0% in assay [2]. Moreover, the inhibition of growth at 50 µM in the assay with HT-29 [3] is -20%.

For `N#Cc1c(-c2ccccc2O)cc(-c2cccc(Br)c2)[nH]c1=N`, the inhibition is 18% in assay [1] and 36% in assay [2]. Also, the inhibition of growth at 50 µM in the assay on HT-29 [3] was found to be 30%.

Turning to `COc1ccc(-c2cc(-c3ccc(Br)cc3)[nH]c(=O)c2C#N)c(OC)c1`, the inhibition in assay [1] is 2%; in assay [2], -8%. Also, the inhibition of growth at 50 µM with HT-29 [3] is 0%.

As for `CCOc1ccccc1-c1cc(-c2ccsc2)[nH]c(=O)c1C#N`, in the assay with HT-29 [4], the IC50 came out at 1.25 µM. In addition, the values for the inhibition in assay [1] and in assay [2] were 5% and 20%, respectively. Also, the inhibition of growth at 50 µM with HT-29 [3] amounted to 80%.

For `N#Cc1c(-c2ccccc2O)cc(-c2ccc(Br)cc2)[nH]c1=O`, half-maximal inhibition in the assay on HT-29 [4] (IC50) required 21 µM. Also, the values for the inhibition in assay [1] and in assay [2] were 10% and 28%, respectively. Also, the inhibition of growth at 50 µM with HT-29 [3] amounted to 94%.

On to `N#Cc1c(-c2cccc(Cl)c2)cc(-c2ccccc2)[nH]c1=N`, for which the inhibition was 15% in assay [1] and 20% in assay [2].

With `COc1ccccc1-c1cc(-c2ccsc2)[nH]c(=O)c1C#N`, the results for the inhibition in assay [1] and in assay [2] were 10% and 8%, respectively. For the same compound, in the assay on HT-29 [3], the inhibition of growth at 50 µM amounted to 20%.

Consider `N#Cc1c(-c2ccccc2O)cc(-c2ccc(Br)cc2)[nH]c1=N`, for which the inhibition in assay [1] turned out to be 22%; in assay [2], 27%. Besides, the inhibition of growth at 50 µM in the assay with HT-29 [3] was 23%.

As usually defined, the inhibition is the change of the read-out against control, counted positive when it falls. A word on the IC50: it is the concentration that gives 50% inhibition. The Kd is the constant that tells how readily two partners part at equilibrium.
